These results are taken from ChEMBL document CHEMBL1145901, “A novel ergot alkaloid as a 5-HT(1A) inhibitor produced by Dicyma sp” (J Med Chem, 2003).

Some results are limits rather than exact numbers.

Usually EC50 stands for the concentration giving half of the maximal effect. A lower EC50 goes with an effect from little substance. A word on the Ki: it is the dissociation constant of the complex between target and ligand, obtained from inhibition or displacement. A low value points to tighter binding.

For assay [1], the target named is T1, 5-hydroxytryptamine receptor 1A (Homo sapiens) (UniProt P08908).
T1 sequence (whole entry): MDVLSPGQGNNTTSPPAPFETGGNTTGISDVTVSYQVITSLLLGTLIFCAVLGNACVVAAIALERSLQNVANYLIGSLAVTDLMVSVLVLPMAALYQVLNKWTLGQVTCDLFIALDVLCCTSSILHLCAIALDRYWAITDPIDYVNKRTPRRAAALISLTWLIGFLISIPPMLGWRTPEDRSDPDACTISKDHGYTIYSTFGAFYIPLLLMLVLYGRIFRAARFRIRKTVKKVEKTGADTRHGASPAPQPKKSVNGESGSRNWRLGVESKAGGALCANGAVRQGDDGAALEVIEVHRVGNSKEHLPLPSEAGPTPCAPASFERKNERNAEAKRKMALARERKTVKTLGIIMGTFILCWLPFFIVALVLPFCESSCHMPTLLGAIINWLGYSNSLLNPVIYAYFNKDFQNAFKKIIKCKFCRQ
Put plainly: Intrinsic activity for human 5-hydroxytryptamine 1A receptors HEK 293 cell membranes using [35S]GTP gamma-S. It is filed as functional. As to conditions: HEK293. An outline of the steps:
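Membranes from 10^6 HEK293 cells were preincubated with compound for 30 min at 30 °C in 20 mM HEPES pH 7.4 with 3 mM MgCl2, 100 mM NaCl, 10 μM GDP and 0.2 mM ascorbate. [35S]GTPγS (100 pM assay concentration) was then added for 30 min at 30 °C. Nonspecific binding used unlabeled GTPγS. Samples were filtered on GF/B and counted by scintillation. Intrinsic activity is relative to 5-HT; four to seven independent experiments.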

Assay [2] deals with T1, 5-hydroxytryptamine receptor 1A (Homo sapiens). Put plainly: (§1) Binding affinity against human 5-hydroxytryptamine 1A receptors HEK 293 cell membranes using [35S]GTP gamma-S. To be noted: HEK293. The format is functional. A general note: GTPγS is a poorly hydrolysed GTP analogue; its binding reports G protein activation.
In assay [3] the target is T2, 5-hydroxytryptamine receptor 1A (Homo sapiens, UniProt P08908).
T2 sequence (P08908 whole entry): T1 sequence (whole entry)
Described as §1. The format is functional, HEK293.

For assay [4], the target named is T2, 5-hydroxytryptamine receptor 1A. Put plainly: Binding affinity against 5-hydroxytryptamine 1A human cloned receptors in HEK293 cells using [3H]8-OH-DPAT as radioligand. It is filed as cell-based.
Assay [5] addresses T3, 5-hydroxytryptamine receptor 1B (Homo sapiens, UniProt P28222). Put plainly: Binding affinity against cloned human 5-hydroxytryptamine 1B receptor in CHO cells using [3H]5-CT as radioligand. The format is cell-based.
Assay [6] deals with T4, 5-hydroxytryptamine receptor 2A (Homo sapiens, UniProt P28223). Put plainly: Binding affinity against 5-hydroxytryptamine 2A receptor human cloned receptorswithouteffect in HEK 293 cells using [3H]ketanserin as radioligand. The format is cell-based, HEK293.
For assay [7], the target named is T5, 5-hydroxytryptamine receptor 2C (Homo sapiens, UniProt P28335).
T5 sequence (P28335 whole entry): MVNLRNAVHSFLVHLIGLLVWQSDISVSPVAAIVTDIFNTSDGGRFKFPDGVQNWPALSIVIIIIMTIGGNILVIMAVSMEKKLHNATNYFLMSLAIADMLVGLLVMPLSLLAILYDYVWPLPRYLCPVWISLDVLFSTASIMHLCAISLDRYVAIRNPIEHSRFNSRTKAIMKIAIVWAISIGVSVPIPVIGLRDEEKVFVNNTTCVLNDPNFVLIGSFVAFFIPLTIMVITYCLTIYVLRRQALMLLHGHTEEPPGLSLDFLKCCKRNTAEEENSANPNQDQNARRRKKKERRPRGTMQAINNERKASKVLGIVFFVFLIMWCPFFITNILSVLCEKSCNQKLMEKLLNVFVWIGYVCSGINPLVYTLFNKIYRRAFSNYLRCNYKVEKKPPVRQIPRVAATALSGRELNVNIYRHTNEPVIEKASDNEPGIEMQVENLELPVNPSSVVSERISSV
Put plainly: Binding affinity against 5-hydroxytryptamine 2C receptor human cloned receptorswithouteffect in HEK 293 cells using [3H]mesulergine as radioligand. It is filed as cell-based, HEK293. An outline of the steps: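 Filtration binding on membranes from cells stably expressing the human cloned receptor, homogenized in ice-cold 50 mM Tris (pH 7.7). Assay buffer was 50 mM Tris-HCl pH 7.4 with 0.1% ascorbic acid, 10 μM pargyline, 0.5 mM EDTA and 10 mM MgCl2. Compound in DMSO was preincubated 15 min at room temperature, then radioligand was added for 30-45 min at 37 °C. Read-out was scintillation counting. IC50 came from a four-parameter logistic fit and Ki from Cheng-Prusoff; values are the mean of at least two determinations.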

Assay [8] deals with 5-hydroxytryptamine receptor 7 (Homo sapiens, UniProt P34969). Put plainly: Binding affinity against 5-hydroxytryptamine 7 human receptors.
Assay [9] has as its target 5-hydroxytryptamine receptor 6 (Homo sapiens, UniProt P50406). Put plainly: Binding affinity against 5-hydroxytryptamine 6 human cloned receptors in HeLa cells using [3H]LSD as radioligand. The format is cell-based.
The target of the next assay is D(2) dopamine receptor (Homo sapiens, UniProt P14416). Put plainly: Binding affinity against human Dopamine receptor D2 in CHO cells using [125I]iodosulpiride. It is filed as cell-based.
The target of assay [10] is T2, 5-hydroxytryptamine receptor 1A. Put plainly: Binding affinity against 5-hydroxytryptamine 1A human cloned receptors in HEK293 cells. The format is cell-based. An outline of the steps:
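Human 5-HT1A stably expressed in HEK 293 cells. Membranes were homogenised in ice-cold 50 mM Tris (pH 7.7 at 25 °C) and stored at -70 °C. Binding was measured as displacement of [3H]-8-OH-DPAT. IC50 came from a four-parameter logistic fit of cpm and was converted to Ki by Cheng-Prusoff. Values are the mean of at least two determinations.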

In assay [11] the target is T4, 5-hydroxytryptamine receptor 2A. Put plainly: Binding affinity against 5-hydroxytryptamine 2A receptor human cloned receptors in HEK 293 cells using [3H]ketanserin as radioligand. It is filed as cell-based, HEK293.
Assay [12] addresses T5, 5-hydroxytryptamine receptor 2C. Put plainly: Binding affinity against 5-hydroxytryptamine 2C receptor human cloned receptors in HEK 293 cells using [3H]mesulergine as radioligand. The format is cell-based, HEK293.
Assay [13] has as its target T3, 5-hydroxytryptamine receptor 1B. Put plainly: Binding affinity against human 5-hydroxytryptamine 1B receptor cloned receptors in CHO cells using [3H]5-CT as radioligand. The format is cell-based. An outline of the steps:
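Membranes from CHO cells expressing human 5-HT1B, in 50 mM Tris-HCl pH 7.4 with 0.1% ascorbate, 10 μM pargyline, 0.5 mM EDTA and 10 mM MgCl2. Compound in DMSO was preincubated 15 min at RT, then 10 nM stock [3H]-5-CT was added for 30-45 min at 37 °C. Filtration on PEI-treated GF/C, scintillation counting; 200 μM 5-HT (stock) defined nonspecific binding. Four-parameter IC50, Cheng-Prusoff Ki, mean of at least two determinations.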

For assay [14] the target is unchanged. Put plainly: Binding affinity against human 5-hydroxytryptamine 1B receptor cloned receptors in CHO cells. The format is cell-based. An outline of the steps: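 Human 5-HT1B-expressing CHO cell membranes were homogenized in ice-cold 50 mM Tris (pH 7.7) and stored at -70 °C. They were resuspended in 50 mM Tris-HCl pH 7.4 containing 0.1% ascorbate, 10 μM pargyline, 0.5 mM EDTA and 10 mM MgCl2. Compound in DMSO was preincubated with membranes for 15 min at RT. [3H]-5-CT (added from 10 nM) was then incubated 30-45 min at 37 °C. Samples were filtered and counted by scintillation. Nonspecific binding used 5-HT. IC50 came from a four-parameter fit; Ki by Cheng-Prusoff. Results are means of ≥2 determinations.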

5-hydroxytryptamine receptor 6, sequence (P50406 whole entry): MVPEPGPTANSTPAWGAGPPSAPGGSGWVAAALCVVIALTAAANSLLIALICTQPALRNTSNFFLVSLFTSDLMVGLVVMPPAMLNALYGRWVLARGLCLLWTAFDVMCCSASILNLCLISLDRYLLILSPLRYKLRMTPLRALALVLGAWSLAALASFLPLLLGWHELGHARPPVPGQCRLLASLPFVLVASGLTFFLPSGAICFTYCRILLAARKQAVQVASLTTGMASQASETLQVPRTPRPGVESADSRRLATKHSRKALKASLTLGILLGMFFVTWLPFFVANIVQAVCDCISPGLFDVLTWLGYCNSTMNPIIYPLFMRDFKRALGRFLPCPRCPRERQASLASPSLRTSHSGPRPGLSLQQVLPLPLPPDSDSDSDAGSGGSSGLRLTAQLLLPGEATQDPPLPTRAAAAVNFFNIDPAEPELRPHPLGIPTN
T4 sequence (P28223 whole entry): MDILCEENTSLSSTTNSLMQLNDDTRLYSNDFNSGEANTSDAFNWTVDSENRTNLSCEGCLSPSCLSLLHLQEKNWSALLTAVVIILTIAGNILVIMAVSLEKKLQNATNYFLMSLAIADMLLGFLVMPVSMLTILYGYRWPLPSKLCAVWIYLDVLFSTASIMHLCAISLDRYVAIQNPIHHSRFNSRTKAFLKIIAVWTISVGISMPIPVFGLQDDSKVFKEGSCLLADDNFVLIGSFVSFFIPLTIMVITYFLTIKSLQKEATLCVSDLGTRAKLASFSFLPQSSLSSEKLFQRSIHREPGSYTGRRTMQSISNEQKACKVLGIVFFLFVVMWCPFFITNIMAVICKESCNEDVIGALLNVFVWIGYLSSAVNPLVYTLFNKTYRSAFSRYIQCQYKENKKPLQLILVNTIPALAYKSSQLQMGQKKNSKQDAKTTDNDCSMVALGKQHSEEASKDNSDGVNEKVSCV
T3 sequence (P28222 whole entry): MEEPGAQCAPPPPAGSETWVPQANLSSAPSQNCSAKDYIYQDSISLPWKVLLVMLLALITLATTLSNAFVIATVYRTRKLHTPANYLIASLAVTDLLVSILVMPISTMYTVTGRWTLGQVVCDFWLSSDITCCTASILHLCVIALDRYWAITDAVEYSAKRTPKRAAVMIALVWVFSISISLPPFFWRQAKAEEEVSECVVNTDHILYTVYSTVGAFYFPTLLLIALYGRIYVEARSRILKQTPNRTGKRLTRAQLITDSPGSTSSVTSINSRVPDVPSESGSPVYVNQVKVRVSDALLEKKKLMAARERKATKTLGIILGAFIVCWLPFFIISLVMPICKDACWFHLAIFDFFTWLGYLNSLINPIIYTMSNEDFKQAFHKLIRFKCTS
5-hydroxytryptamine receptor 7, sequence (P34969 whole entry): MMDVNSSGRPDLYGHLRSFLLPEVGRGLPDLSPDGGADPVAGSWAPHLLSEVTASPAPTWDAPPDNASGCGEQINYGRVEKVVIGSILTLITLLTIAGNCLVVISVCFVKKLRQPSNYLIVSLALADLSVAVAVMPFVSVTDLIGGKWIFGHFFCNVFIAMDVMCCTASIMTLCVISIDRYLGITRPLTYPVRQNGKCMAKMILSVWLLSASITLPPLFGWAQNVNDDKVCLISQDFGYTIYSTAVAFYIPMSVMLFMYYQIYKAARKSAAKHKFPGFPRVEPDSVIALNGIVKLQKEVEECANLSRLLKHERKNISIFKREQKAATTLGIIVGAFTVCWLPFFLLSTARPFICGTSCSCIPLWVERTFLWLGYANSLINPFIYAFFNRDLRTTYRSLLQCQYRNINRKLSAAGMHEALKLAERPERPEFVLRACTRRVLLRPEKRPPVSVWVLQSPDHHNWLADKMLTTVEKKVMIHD
D(2) dopamine receptor, sequence (P14416 whole entry): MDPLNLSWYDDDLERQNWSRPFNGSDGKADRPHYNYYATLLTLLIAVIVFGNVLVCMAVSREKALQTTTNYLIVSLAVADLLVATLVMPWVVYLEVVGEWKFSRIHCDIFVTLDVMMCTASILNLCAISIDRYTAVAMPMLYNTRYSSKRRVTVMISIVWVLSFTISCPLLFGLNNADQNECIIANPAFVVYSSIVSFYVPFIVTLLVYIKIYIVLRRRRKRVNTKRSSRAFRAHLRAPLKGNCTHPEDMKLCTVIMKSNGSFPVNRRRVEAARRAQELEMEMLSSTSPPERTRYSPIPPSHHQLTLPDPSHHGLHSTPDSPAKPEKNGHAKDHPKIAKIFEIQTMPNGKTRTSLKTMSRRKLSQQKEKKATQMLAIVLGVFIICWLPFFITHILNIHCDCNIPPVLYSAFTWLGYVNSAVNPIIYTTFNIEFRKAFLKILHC

Take `CC(C)C[C@H]1C(=O)N[C@@H](Cc2ccccc2)[C@]2(O)O[C@@](C)(NC(=O)[C@@H]3C=C4c5cccc6[nH]cc(c56)C[C@H]4N(C)C3)C(=O)N12`: the Intrinsic activity in [1] is 1.11. Also, the Emax in [2] worked out at 229. This compound returned a Stimulation in [2] of 138. Moreover, in assay [3], the EC50 is 2 nM. In addition, the inhibitory constant (Ki) was 0.0631 nM in assay [4]; 3.16 nM in assay [5]; 15.8 nM in [6]; 15.8 nM in [7]; 6.31 nM in [8]; 50.1 nM in assay [9]. This compound showed an inhibition constant (Ki) at D(2) dopamine receptor of 3.16 nM.

For the compound `NCCc1c[nH]c2ccc(O)cc12`, the Intrinsic activity in assay [1] worked out at 1.

In assay [1], `CN1CCN(c2cc3c(cc2Cl)CCN3C(=O)Nc2ccc(-c3ccncc3)c3ccccc23)CC1` displayed an Intrinsic activity of 0.33. Besides, in assay [2], the Emax stood at 144 and the Stimulation was 42%. The response in assay [3] was half-maximal at 19.1 nM (EC50).

In the case of `NCCCC1(CCCN)CCc2cccc(O)c2C1`, the inhibition constant Ki in assay [10] was 2 nM; in [11] it was 10000 nM; in [12], 12600 nM; in assay [8], 3.16 nM; in [9], 126 nM; in assay [13], 316 nM.

Turning to `NCCc1c[nH]c2ccc(C(N)=O)cc12`, the Ki in [14] was 1.26 nM; in assay [11], more than 5010 nM; in assay [9] it was 1000 nM.
